Measurements: ChEMBL document CHEMBL1134643 (J Med Chem, 2001)
Activity calls are given as the source filed them. The rule behind the calls is not given here.

Experiments:
Nociceptin receptor [1] = target: Nociceptin receptor (Mus musculus, UniProt P35377); assay: Inhibition of [3H]NC-NH2 binding to mouse forebrain membranes; set-up: species or system Membrane
[2] = target: Nociceptin receptor (Mus musculus) (UniProt P35377); assay: Maximum receptor binding in the electrically stimulated mouse vas deferens; type: functional, tissue-based
Method in brief: (§1)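 Vas deferens from male Swiss mice (25-30 g) is held in Mg2+-free Krebs at 33 °C, gassed with 95% O2/5% CO2 at pH 7.4. Tissue is stimulated at 0.05 Hz with 1 ms supramaximal pulses under 0.3 g resting tension, and twitches are recorded isotonically.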

Mus musculus [3] = species on record: Mus musculus; assay: Maximum receptor binding assay determined by using mouse forebrain membrane and [3H]NC-NH2 at 10 uM; type: functional
Mus musculus [4] = species on record: Mus musculus; assay: Antagonist activity of compound in the electrically stimulated mouse vas deferens; type: functional
Method in brief: (§2)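 Peptides without agonist effect in the mouse vas deferens (Mg2+-free Krebs, 33 °C, 0.05 Hz, 1 ms pulses) are tested up to 10 μM. Each is added 15 min before a cumulative concentration-response curve to NC(1-13)-NH2. pKB is calculated with the Gaddum-Schild equation, taking slope as unity, from the concentration-ratio of equieffective agonist concentrations.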

Nociceptin receptor [5] = target: Nociceptin receptor (Homo sapiens, UniProt P41146); assay: Inhibition of forskolin stimulated cAMP accumulation in CHO cells stably expressing the human OP4 receptor; type: functional, cell-based
Mus musculus [6] = species on record: Mus musculus; assay: Maximum receptor binding assay determined by using mouse forebrain membrane and [3H]NC-NH2; Inactive; type: functional
Method in brief: (§3)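 Forebrains from male Swiss mice are homogenised in 50 mM Tris-HCl, 2 mM EDTA, 100 μM PMSF, pH 7.4. Membranes are preincubated 30 min at 37 °C and stored at -80 °C. Displacement uses 0.5 nM [3H]NC-NH2, 200 μg protein, and graded ligand concentrations up to 10 μM, for 120 min at 25 °C.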

Mus musculus [7] = species on record: Mus musculus; assay: Antagonist activity of compound in the electrically stimulated mouse vas deferens; Inactive; type: functional; method in brief: as §2
Mus musculus [8] = species on record: Mus musculus; assay: Agonist activity of compound in the electrically stimulated mouse vas deferens; Inactive; type: functional; method in brief: as §1
Mus musculus [9] = species on record: Mus musculus; assay: Maximum receptor binding assay determined by using mouse forebrain membrane and [3H]NC-NH2; type: functional; method in brief: as §3
Mus musculus [10] = species on record: Mus musculus; assay: Maximum receptor binding using mouse forebrain membranes and [3H]NC-NH2; type: functional; conditions: Membrane; method in brief: as §3
Mus musculus [11] = species on record: Mus musculus; assay: receptor binding constant using mouse forebrain membranes and [3H]NC-NH2 as radioligand; type: functional, Membrane; method in brief: as §3

Nociceptin receptor (Mus musculus, UniProt P35377), sequence (P35377 whole entry): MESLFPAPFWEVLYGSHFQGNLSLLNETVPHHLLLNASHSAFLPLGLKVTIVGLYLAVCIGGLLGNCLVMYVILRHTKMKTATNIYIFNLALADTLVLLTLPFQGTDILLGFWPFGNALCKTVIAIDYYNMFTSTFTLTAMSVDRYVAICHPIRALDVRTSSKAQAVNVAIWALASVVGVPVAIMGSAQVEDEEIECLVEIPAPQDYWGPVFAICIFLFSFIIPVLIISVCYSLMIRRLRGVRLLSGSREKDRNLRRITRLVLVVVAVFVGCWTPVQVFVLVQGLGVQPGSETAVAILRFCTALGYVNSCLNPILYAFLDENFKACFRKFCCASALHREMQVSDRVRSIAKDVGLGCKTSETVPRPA
Nociceptin receptor (Mus musculus), sequence (P35377 whole entry): as above
Nociceptin receptor (Homo sapiens, UniProt P41146), sequence (P41146 whole entry): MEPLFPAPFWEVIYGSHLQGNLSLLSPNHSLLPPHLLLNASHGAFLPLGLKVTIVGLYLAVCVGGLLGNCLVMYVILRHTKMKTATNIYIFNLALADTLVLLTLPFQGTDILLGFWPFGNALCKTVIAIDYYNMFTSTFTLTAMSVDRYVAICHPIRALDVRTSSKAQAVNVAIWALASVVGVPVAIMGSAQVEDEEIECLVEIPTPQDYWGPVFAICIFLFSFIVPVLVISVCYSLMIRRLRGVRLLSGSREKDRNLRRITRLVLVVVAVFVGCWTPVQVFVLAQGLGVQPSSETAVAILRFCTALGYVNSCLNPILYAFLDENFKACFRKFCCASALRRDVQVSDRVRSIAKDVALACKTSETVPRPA

Row | Compound | Ki (Nociceptin receptor [1]) [nM] | Emax [2] [%] | also measured
1 | CC(C)C[C@H](NC(=O)[C@H](CCCCN)NC(=O)[C@H](CCCN=C(N)N)NC(=O)[C@H](C)NC(=O)[C@H](CO)NC(=O)[C@H](CCCCN)NC(=O)[C@H](CCCN=C(N)N)NC(=O)[C@H](C)NC(=O)CNC(=O)[C@@H](NC(=O)[C@H](Cc1ccccc1)NC(=O)CNC(=O)CNC(=O)[C@@H](N)Cc1ccccc1)[C@@H](C)O)C(=O)N[C@@H](C)C(=O)N[C@@H](CC(N)=O)C(=O)N[C@@H](CCC(N)=O)C(=O)O | 1.91 |  | 
2 | C[C@H](NC(=O)CNC(=O)[C@@H](NC(=O)[C@H](Cc1ccc(F)cc1)NC(=O)CNC(=O)CNC(=O)[C@@H](N)Cc1ccccc1)[C@@H](C)O)C(=O)N[C@@H](CCCN=C(N)N)C(=O)N[C@@H](CCCCN)C(=O)N[C@@H](CO)C(=O)N[C@@H](C)C(=O)N[C@@H](CCCN=C(N)N)C(=O)N[C@@H](CCCCN)C(N)=O | 0.398 | -85 | 
3 | C[C@H](NC(=O)CNC(=O)[C@@H](NC(=O)[C@H](CC1CCCCC1)NC(=O)CNC(=O)CNC(=O)[C@@H](N)Cc1ccccc1)[C@@H](C)O)C(=O)N[C@@H](CCCN=C(N)N)C(=O)N[C@@H](CCCCN)C(=O)N[C@@H](CO)C(=O)N[C@@H](C)C(=O)N[C@@H](CCCN=C(N)N)C(=O)N[C@@H](CCCCN)C(N)=O |  |  | Emax (Mus musculus [3]): -34%
4 | C[C@H](NC(=O)CNC(=O)[C@@H](NC(=O)[C@H](Cc1ccc(O)cc1)NC(=O)CNC(=O)CNC(=O)[C@@H](N)Cc1ccccc1)[C@@H](C)O)C(=O)N[C@@H](CCCN=C(N)N)C(=O)N[C@@H](CCCCN)C(=O)N[C@@H](CO)C(=O)N[C@@H](C)C(=O)N[C@@H](CCCN=C(N)N)C(=O)N[C@@H](CCCCN)C(N)=O | 501 |  | pKb (Mus musculus [4]): 5.47; EC50 (Nociceptin receptor [5]): 135 nM
5 | C[C@H](NC(=O)CNC(=O)[C@@H](NC(=O)[C@H](Cc1ccccc1F)NC(=O)CNC(=O)CNC(=O)[C@@H](N)Cc1ccccc1)[C@@H](C)O)C(=O)N[C@@H](CCCN=C(N)N)C(=O)N[C@@H](CCCCN)C(=O)N[C@@H](CO)C(=O)N[C@@H](C)C(=O)N[C@@H](CCCN=C(N)N)C(=O)N[C@@H](CCCCN)C(N)=O | 3.63 | -94 | 
6 | C[C@H](NC(=O)CNC(=O)[C@@H](NC(=O)[C@H](Cc1ccc(C#N)cc1)NC(=O)CNC(=O)CNC(=O)[C@@H](N)Cc1ccccc1)[C@@H](C)O)C(=O)N[C@@H](CCCN=C(N)N)C(=O)N[C@@H](CCCCN)C(=O)N[C@@H](CO)C(=O)N[C@@H](C)C(=O)N[C@@H](CCCN=C(N)N)C(=O)N[C@@H](CCCCN)C(N)=O | 0.603 | -84 | 
7 | C[C@H](NC(=O)CNC(=O)[C@@H](NC(=O)[C@H](Cc1ccc(Cl)cc1)NC(=O)CNC(=O)CNC(=O)[C@@H](N)Cc1ccccc1)[C@@H](C)O)C(=O)N[C@@H](CCCN=C(N)N)C(=O)N[C@@H](CCCCN)C(=O)N[C@@H](CO)C(=O)N[C@@H](C)C(=O)N[C@@H](CCCN=C(N)N)C(=O)N[C@@H](CCCCN)C(N)=O | 0.794 | -82 | 
8 | C[C@H](NC(=O)CNC(=O)[C@@H](NC(=O)[C@H](Cc1ccc(I)cc1)NC(=O)CNC(=O)CNC(=O)[C@@H](N)Cc1ccccc1)[C@@H](C)O)C(=O)N[C@@H](CCCN=C(N)N)C(=O)N[C@@H](CCCCN)C(=O)N[C@@H](CO)C(=O)N[C@@H](C)C(=O)N[C@@H](CCCN=C(N)N)C(=O)N[C@@H](CCCCN)C(N)=O | 17.4 | -76 | 
9 | C[C@H](NC(=O)CNC(=O)[C@@H](NC(=O)[C@H](Cc1ccc(-c2ccccc2)cc1)NC(=O)CNC(=O)CNC(=O)[C@@H](N)Cc1ccccc1)[C@@H](C)O)C(=O)N[C@@H](CCCN=C(N)N)C(=O)N[C@@H](CCCCN)C(=O)N[C@@H](CO)C(=O)N[C@@H](C)C(=O)N[C@@H](CCCN=C(N)N)C(=O)N[C@@H](CCCCN)C(N)=O |  |  | Emax (Mus musculus [6]): inactive; pKb (Mus musculus [7]): inactive; Log EC50 (Mus musculus [8]): inactive
10 | C[C@H](NC(=O)CNC(=O)[C@@H](NC(=O)[C@H](Cc1ccccc1)NC(=O)CNC(=O)CNC(=O)[C@@H](N)Cc1ccccc1)[C@@H](C)O)C(=O)N[C@@H](CCCNC(=N)N)C(=O)N[C@@H](CCCCN)C(=O)N[C@@H](CO)C(=O)N[C@@H](C)C(=O)N[C@@H](CCCNC(=N)N)C(=O)N[C@@H](CCCCN)C(N)=O |  |  | Emax (Mus musculus [9]): -82%
11 | COc1ccc(C[C@H](NC(=O)CNC(=O)CNC(=O)[C@@H](N)Cc2ccccc2)C(=O)N[C@H](C(=O)NCC(=O)N[C@@H](C)C(=O)N[C@@H](CCCN=C(N)N)C(=O)N[C@@H](CCCCN)C(=O)N[C@@H](CO)C(=O)N[C@@H](C)C(=O)N[C@@H](CCCN=C(N)N)C(=O)N[C@@H](CCCCN)C(N)=O)[C@@H](C)O)cc1 | 89.1 | -80 | EC50 (Nociceptin receptor [5]): 63.1 nM
12 | C[C@H](NC(=O)CNC(=O)[C@@H](NC(=O)CN(Cc1ccccc1)C(=O)CNC(=O)CNC(=O)[C@@H](N)Cc1ccccc1)[C@@H](C)O)C(=O)N[C@@H](CCCN=C(N)N)C(=O)N[C@@H](CCCCN)C(=O)N[C@@H](CO)C(=O)N[C@@H](C)C(=O)N[C@@H](CCCN=C(N)N)C(=O)N[C@@H](CCCCN)C(N)=O |  |  | Emax (Mus musculus [3]): -16%
13 | C[C@H](NC(=O)CNC(=O)[C@@H](NC(=O)[C@H](Cc1ccc(C(F)(F)F)cc1)NC(=O)CNC(=O)CNC(=O)[C@@H](N)Cc1ccccc1)[C@@H](C)O)C(=O)N[C@@H](CCCN=C(N)N)C(=O)N[C@@H](CCCCN)C(=O)N[C@@H](CO)C(=O)N[C@@H](C)C(=O)N[C@@H](CCCN=C(N)N)C(=O)N[C@@H](CCCCN)C(N)=O | 1 | -75 | 
14 | C[C@H](NC(=O)CNC(=O)[C@@H](NC(=O)[C@H](Cc1cccc2ccccc12)NC(=O)CNC(=O)CNC(=O)[C@@H](N)Cc1ccccc1)[C@@H](C)O)C(=O)N[C@@H](CCCN=C(N)N)C(=O)N[C@@H](CCCCN)C(=O)N[C@@H](CO)C(=O)N[C@@H](C)C(=O)N[C@@H](CCCN=C(N)N)C(=O)N[C@@H](CCCCN)C(N)=O |  |  | Emax (Mus musculus [10]): -80%
15 | C[C@H](NC(=O)CNC(=O)[C@@H](NC(=O)[C@H](Cc1ccc2ccccc2c1)NC(=O)CNC(=O)CNC(=O)[C@@H](N)Cc1ccccc1)[C@@H](C)O)C(=O)N[C@@H](CCCN=C(N)N)C(=O)N[C@@H](CCCCN)C(=O)N[C@@H](CO)C(=O)N[C@@H](C)C(=O)N[C@@H](CCCN=C(N)N)C(=O)N[C@@H](CCCCN)C(N)=O |  |  | Emax (Mus musculus [9]): -75%
16 | Cc1ccc(C[C@H](NC(=O)CNC(=O)CNC(=O)[C@@H](N)Cc2ccccc2)C(=O)N[C@H](C(=O)NCC(=O)N[C@@H](C)C(=O)N[C@@H](CCCN=C(N)N)C(=O)N[C@@H](CCCCN)C(=O)N[C@@H](CO)C(=O)N[C@@H](C)C(=O)N[C@@H](CCCN=C(N)N)C(=O)N[C@@H](CCCCN)C(N)=O)[C@@H](C)O)cc1 |  | -73 | Log Ki (Mus musculus [11]): -7.84
17 | C[C@H](NC(=O)CNC(=O)[C@@H](NC(=O)[C@H](Cc1ccccc1)N(C)C(=O)CNC(=O)CNC(=O)[C@@H](N)Cc1ccccc1)[C@@H](C)O)C(=O)N[C@@H](CCCN=C(N)N)C(=O)N[C@@H](CCCCN)C(=O)N[C@@H](CO)C(=O)N[C@@H](C)C(=O)N[C@@H](CCCN=C(N)N)C(=O)N[C@@H](CCCCN)C(N)=O |  |  | Emax (Mus musculus [9]): -84%
18 | C[C@H](NC(=O)CNC(=O)[C@@H](NC(=O)[C@@H](NC(=O)CNC(=O)CNC(=O)[C@@H](N)Cc1ccccc1)[C@@H](C)c1ccccc1)[C@@H](C)O)C(=O)N[C@@H](CCCN=C(N)N)C(=O)N[C@@H](CCCCN)C(=O)N[C@@H](CO)C(=O)N[C@@H](C)C(=O)N[C@@H](CCCN=C(N)N)C(=O)N[C@@H](CCCCN)C(N)=O |  |  | Emax (Mus musculus [9]): -86%
19 | C[C@H](NC(=O)CNC(=O)[C@@H](NC(=O)[C@H](Cc1ccc([N+](=O)[O-])cc1)NC(=O)CNC(=O)CNC(=O)[C@@H](N)Cc1ccccc1)[C@@H](C)O)C(=O)N[C@@H](CCCN=C(N)N)C(=O)N[C@@H](CCCCN)C(=O)N[C@@H](CO)C(=O)N[C@@H](C)C(=O)N[C@@H](CCCN=C(N)N)C(=O)N[C@@H](CCCCN)C(N)=O | 0.302 | -86 | 
20 | C[C@H](NC(=O)CNC(=O)[C@@H](NC(=O)[C@H](Cc1cccc(F)c1)NC(=O)CNC(=O)CNC(=O)[C@@H](N)Cc1ccccc1)[C@@H](C)O)C(=O)N[C@@H](CCCN=C(N)N)C(=O)N[C@@H](CCCCN)C(=O)N[C@@H](CO)C(=O)N[C@@H](C)C(=O)N[C@@H](CCCN=C(N)N)C(=O)N[C@@H](CCCCN)C(N)=O | 0.891 | -90 | 
21 | C[C@H](NC(=O)CNC(=O)[C@@H](NC(=O)[C@H](Cc1ccc(Br)cc1)NC(=O)CNC(=O)CNC(=O)[C@@H](N)Cc1ccccc1)[C@@H](C)O)C(=O)N[C@@H](CCCN=C(N)N)C(=O)N[C@@H](CCCCN)C(=O)N[C@@H](CO)C(=O)N[C@@H](C)C(=O)N[C@@H](CCCN=C(N)N)C(=O)N[C@@H](CCCCN)C(N)=O | 1.82 | -85 | 
22 | C[C@H](NC(=O)CNC(=O)[C@@H](NC(=O)[C@H](Cc1ccc(N)cc1)NC(=O)CNC(=O)CNC(=O)[C@@H](N)Cc1ccccc1)[C@@H](C)O)C(=O)N[C@@H](CCCN=C(N)N)C(=O)N[C@@H](CCCCN)C(=O)N[C@@H](CO)C(=O)N[C@@H](C)C(=O)N[C@@H](CCCN=C(N)N)C(=O)N[C@@H](CCCCN)C(N)=O | 1780 | -23 | 
